# ChEMBL document CHEMBL1131201, “N-(benzyloxycarbonyl)glycine esters and amides as new anticonvulsants” (J Med Chem, 1998)
# Legend:
# Mus musculus [1] = experiment: Compound was tested for anticonvulsant activity in maximal electroshock seizure(MES) test after 30 min upon intraperitoneal administration to mice at a dose of 114 mg/kg; Animals protected / Animals tested = 3/10; type: functional
# Procedure, shortened: (§1)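 Male OF1 mice (15-25 g), free access to water only during testing. Compound given ip and maximal electroshock applied at 30 min or 3 h. Typically 8-10 mice per compound, dose and time point. Screening at initial 0.4 mmol/kg, scored as protected/tested.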
# Mus musculus [2] = experiment: Compound was tested for anticonvulsant activity in maximal electroshock seizure(MES) test after 3 hours upon intraperitoneal administration to mice at a dose of 114 mg/kg; Animals protected / Animals tested = 4/8; type: functional; procedure, shortened: as §1
# [3] = Lipophilicity value was evaluated; type: physicochemical; settings: RP-HPLC
# Procedure, shortened: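 Lipophilicity by RP-HPLC on a C18 column at 1.0 mL/min. Mobile phases were 10-50% […] with 50-90% 0.01 M phosphate buffer pH 7.4. Triplicate runs per eluent. log k_o extrapolated from at least four eluent compositions. ClogP also calculated.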
# Mus musculus [4] = experiment: Compound was tested for anticonvulsant activity in maximal electroshock seizure(MES) test after 3 hours upon intraperitoneal administration to mice; type: functional; settings: ip; procedure, shortened: as §1
# Mus musculus [5] = experiment: Compound was tested for anticonvulsant activity in maximal electroshock seizure(MES) test after 30 min upon intraperitoneal administration to mice; type: functional; settings: ip, 0.5 h; procedure, shortened: as §1
# Mus musculus [6] = experiment: The average latency on the onset of the seizures compared to the controls after 30 min in the strychnine test in mice at a dose of 209 mg/kg; type: functional
# Procedure, shortened: (§2)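 Male NMRI mice (18-25 g). Compound in DMSO given ip at 2 mL/kg. Strychnine chlorhydrate in saline (1.2 mg/mL, 1 mL/kg) given sc 30 min or 3 h later, with 30 min observation. Seizure onset latency expressed as % of the mean control latency (mean ± SD, n = 8-10).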
# Mus musculus [7] = experiment: The average latency on the onset of the seizures compared to the controls after 3 hr in the strychnine test in mice at a dose of 209 mg/kg; type: functional; procedure, shortened: as §2
# Mus musculus [8] = experiment: Compound was tested for anticonvulsant activity in maximal electroshock seizure(MES) test after 30 min upon intraperitoneal administration to mice at a dose of 84 mg/kg; Animals protected / Animals tested = 2/8; type: functional; procedure, shortened: as §1
# Mus musculus [9] = experiment: Percent of the tonic seizures after 30 min in the 3-mercaptopropionic acid test in mice at a dose of 209 mg/kg, ip; type: functional; settings: route intraperitoneal
# Procedure, shortened: (§3)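 Male NMRI mice (18-25 g). Compound in DMSO given ip at 2 mL/kg. 3-Mercaptopropionic acid 40 mg/kg ip in saline given 30 min or 3 h later. Tonic seizures recorded and expressed as % of animals.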
# Mus musculus [10] = experiment: Percent of the tonic seizures after 30 min in the 3-mercaptopropionic acid test in mice at a dose of 418 mg/kg, ip; type: functional; settings: route intraperitoneal; procedure, shortened: as §3
# Mus musculus [11] = experiment: Percent of the tonic seizures after 3h in the 3-mercaptopropionic acid test in mice at a dose of 209 mg/kg, ip; type: functional; settings: route intraperitoneal; procedure, shortened: as §3
# Mus musculus [12] = experiment: Percent of the tonic seizures after 3h in the 3-mercaptopropionic acid test in mice at a dose of 418mg/kg, ip; type: functional; procedure, shortened: as §3
# Mus musculus [13] = experiment: The average latency on the onset of the seizures compared to the controls after 30 min in the strychnine test in mice at a dose of 220 mg/kg; type: functional; procedure, shortened: as §2
# Mus musculus [14] = experiment: The average latency on the onset of the seizures compared to the controls after 3h in the strychnine test in mice at a dose of 220 mg/kg; type: functional; procedure, shortened: as §2
# Mus musculus [15] = experiment: Compound was tested for anticonvulsant activity in maximal electroshock seizure(MES) test after 3 hours upon intraperitoneal administration to mice at a dose of 750 mg/kg; type: functional; settings: ip; procedure, shortened: as §1
# Mus musculus [16] = experiment: Compound was tested for anticonvulsant activity in maximal electroshock seizure(MES) test after 30 min upon intraperitoneal administration to mice at a dose of 89 mg/kg; Animals protected / Animals tested = 2/8; type: functional; procedure, shortened: as §1
# Mus musculus [17] = experiment: Compound was tested for anticonvulsant activity in maximal electroshock seizure(MES) test after 3 hours upon intraperitoneal administration to mice at a dose of 106 mg/kg; Animals protected / Animals tested = 4/8; type: functional; procedure, shortened: as §1
# Mus musculus [18] = experiment: Compound was tested for anticonvulsant activity in maximal electroshock seizure(MES) test after 3 hours upon intraperitoneal administration to mice at a dose of 116 mg/kg; Animals protected / Animals tested = 3/8; type: functional; procedure, shortened: as §1
# Mus musculus [19] = experiment: Ratio of the animals protected to animals tested after 30 min. in the MES test after intraperitoneal administration to mice at a dose of 150 mg/kg; Animals protected / Animals tested = 2/10; type: functional; procedure, shortened: as §1
# Mus musculus [20] = experiment: Ratio of the animals protected to animals tested after 3h in the MES test after intraperitoneal administration to mice at a dose of 150 mg/kg; Animals protected / Animals tested = 3/8; type: functional; procedure, shortened: as §1
# Mus musculus [21] = experiment: Compound was tested for anticonvulsant activity in maximal electroshock seizure(MES) test after 3 hours upon intraperitoneal administration to mice at a dose of 120 mg/kg; Animals protected / Animals tested = 6/9; type: functional; procedure, shortened: as §1
# Mus musculus [22] = experiment: Compound was tested for anticonvulsant activity in maximal electroshock seizure(MES) test after 30 min upon intraperitoneal administration to mice at a dose of 120 mg/kg; Animals protected / Animals tested = 4/10; type: functional; procedure, shortened: as §1
# Mus musculus [23] = experiment: Ratio of the animals protected to animals tested after 30 min. in the MES test after intraperitoneal administration to mice at a dose of 150 mg/kg; Animals protected / Animals tested = 1/8; type: functional; procedure, shortened: as §1
# Mus musculus [24] = experiment: Ratio of the animals protected to animals tested after 3h in the MES test after intraperitoneal administration to mice at a dose of 150 mg/kg; Animals protected / Animals tested = 5/10; type: functional; procedure, shortened: as §1
# Mus musculus [25] = experiment: Compound was tested for anticonvulsant activity in maximal electroshock seizure(MES) test after 30 min upon intraperitoneal administration to mice at a dose of 120 mg/kg; Animals protected / Animals tested = 0/8; type: functional; procedure, shortened: as §1
# Mus musculus [26] = experiment: Compound was tested for anticonvulsant activity in maximal electroshock seizure(MES) test after 30 min upon intraperitoneal administration to mice at a dose of 89 mg/kg; Animals protected / Animals tested = 3/8; type: functional; procedure, shortened: as §1
# Mus musculus [27] = experiment: Compound was tested for anticonvulsant activity in maximal electroshock seizure(MES) test after 3 hours upon intraperitoneal administration to mice at a dose of 89 mg/kg; Animals protected / Animals tested = 4/10; type: functional; procedure, shortened: as §1
# Mus musculus [28] = experiment: Compound was tested for anticonvulsant activity in maximal electroshock seizure(MES) test after 30 min upon intraperitoneal administration to mice at a dose of 120 mg/kg; Animals protected / Animals tested = 1/8; type: functional; procedure, shortened: as §1
# Mus musculus [29] = experiment: The average latency on the onset of the seizures compared to the controls after 30 min in the strychnine test at a dose of 207 mg/kg; type: functional; procedure, shortened: as §2
# Mus musculus [30] = experiment: The average latency on the onset of the seizures compared to the controls after 3h in the strychnine test at a dose of 207 mg/kg; type: functional; procedure, shortened: as §2
# Mus musculus [31] = experiment: Compound was tested for anticonvulsant activity in maximal electroshock seizure(MES) test after 3 hours upon intraperitoneal administration to mice at a dose of 166 mg/kg; Animals protected / Animals tested = 6/9; type: functional; procedure, shortened: as §1
# Mus musculus [32] = experiment: Compound was tested for anticonvulsant activity in maximal electroshock seizure(MES) test after 30 min upon intraperitoneal administration to mice at a dose of 166 mg/kg; Animals protected / Animals tested = 3/9; type: functional; procedure, shortened: as §1
# Mus musculus [33] = experiment: Percent of the tonic seizures after 30 min in the 3-mercaptopropionic acid test at a dose of 207 mg/kg; type: functional; procedure, shortened: as §3
# Mus musculus [34] = experiment: Percent of the tonic seizures after 3h in the 3-mercaptopropionic acid test at a dose of 207 mg/kg; type: functional; procedure, shortened: as §3
# Mus musculus [35] = experiment: Compound was tested for anticonvulsant activity in maximal electroshock seizure(MES) test after 30 min upon intraperitoneal administration to mice at a dose of 58 mg/kg; Animals protected / Animals tested = 2/10; type: functional; procedure, shortened: as §1
# Mus musculus [36] = experiment: Compound was tested for anticonvulsant activity in maximal electroshock seizure(MES) test after 3 hr upon intraperitoneal administration to mice; type: functional; settings: ip; procedure, shortened: as §1
# Mus musculus [37] = experiment: Compound was tested for anticonvulsant activity in maximal electroshock seizure(MES) test after 30 min upon intraperitoneal administration to mice at a dose of 750 mg/kg; type: functional; settings: ip, 0.5 h; procedure, shortened: as §1
smiles,measurement,setting,value
O=C(CNC(=O)OCc1ccccc1)Nc1ccccc1,Protected/tested,Mus musculus [1],3
same,Protected/tested,Mus musculus [2],4
same,Log Ko,[3],3.49
CC(C)NC(=O)CNC(=O)OCc1ccccc1,ED50,Mus musculus [4],9.5 mg/kg
same,ED50,Mus musculus [5],14 mg/kg
same,Log Ko,[3],2.65
O=C(O)CNC(=O)OCc1ccccc1,Average latency,Mus musculus [6],150%
same,Average latency,Mus musculus [7],142%
same,ED50,Mus musculus [4],56.5 mg/kg
same,Protected/tested,Mus musculus [8],2
same,Tonic seizures,Mus musculus [9],55%
same,Tonic seizures,Mus musculus [10],33%
same,Tonic seizures,Mus musculus [11],45%
same,Tonic seizures,Mus musculus [12],27%
COC(=O)CNC(=O)OCc1ccccc1,Average latency,Mus musculus [13],154%
same,Average latency,Mus musculus [14],139%
same,ED50,Mus musculus [15],16.5 mg/kg
same,Protected/tested,Mus musculus [16],2
same,Log Ko,[3],2.64
CC(C)(C)NC(=O)CNC(=O)OCc1ccccc1,ED50,Mus musculus [5],39.4 mg/kg
same,Protected/tested,Mus musculus [17],4
same,Log Ko,[3],3.25
O=C(CNC(=O)OCc1ccccc1)NC1CCCCC1,ED50,Mus musculus [5],33.4 mg/kg
same,Protected/tested,Mus musculus [18],3
same,Log Ko,[3],3.7
CCCCCCCCCCNC(=O)CNC(=O)OCc1ccccc1,Protected/tested,Mus musculus [19],2
same,Protected/tested,Mus musculus [20],3
same,Log Ko,[3],> 5
O=C(CNC(=O)OCc1ccccc1)OCc1ccccc1,Protected/tested,Mus musculus [21],6
same,Protected/tested,Mus musculus [22],4
same,Log Ko,[3],4.35
CCCCCCCCCCOC(=O)CNC(=O)OCc1ccccc1,Protected/tested,Mus musculus [23],1
same,Protected/tested,Mus musculus [24],5
same,Log Ko,[3],> 5
Cc1ccc(NC(=O)CNC(=O)OCc2ccccc2)cc1,ED50,Mus musculus [4],27.4 mg/kg
same,Protected/tested,Mus musculus [25],0
same,Log Ko,[3],3.99
COC(=O)CNC(=O)CCc1ccccc1,Protected/tested,Mus musculus [26],3
same,Protected/tested,Mus musculus [27],4
same,Log Ko,[3],2.37
Cc1ccccc1NC(=O)CNC(=O)OCc1ccccc1,ED50,Mus musculus [4],74.3 mg/kg
same,Protected/tested,Mus musculus [28],1
same,Log Ko,[3],3.49
O=C(CNC(=O)OCc1ccccc1)NCCc1ccccc1,ED50,Mus musculus [4],16.6 mg/kg
same,ED50,Mus musculus [5],8.1 mg/kg
same,Log Ko,[3],3.88
NC(=O)CNC(=O)OCc1ccccc1,ED50,Mus musculus [4],8.3 mg/kg
same,ED50,Mus musculus [5],15.2 mg/kg
same,Log Ko,[3],1.52
CNC(=O)CNC(=O)OCc1ccccc1,ED50,Mus musculus [4],7.8 mg/kg
same,ED50,Mus musculus [5],13.6 mg/kg
same,Log Ko,[3],2.03
O=C(O)CNC(=O)CCc1ccccc1 [HYDROCINNAMOYLGLYCINE],Average latency,Mus musculus [29],99%
same,Average latency,Mus musculus [30],96%
same,Protected/tested,Mus musculus [31],6
same,Protected/tested,Mus musculus [32],3
same,Tonic seizures,Mus musculus [33],80%
same,Tonic seizures,Mus musculus [34],100%
CCCCCNCC(N)=O [MILACEMIDE],ED50,Mus musculus [4],30.2 mg/kg
same,Protected/tested,Mus musculus [35],2
O=C1NC(=O)C(c2ccccc2)(c2ccccc2)N1 [PHENYTOIN],ED50,Mus musculus [5],3.5 mg/kg
same,ED50,Mus musculus [36],3 mg/kg
CCCC(CCC)C(=O)O [VALPROIC ACID],ED50,Mus musculus [15],80.6 mg/kg
same,ED50,Mus musculus [37],44.5 mg/kg
CCCC(CCC)C(N)=O [VALPROMIDE],ED50,Mus musculus [15],11.4 mg/kg
same,ED50,Mus musculus [37],14.9 mg/kg
